Experimental data from different studies.
Compare with care: the assays were run in different laboratories.
Target: Histamine H2 receptor (HRH2, Homo sapiens, UniProt P25021)

| SMILES | observed | action | method | concentration | setting | endpoint | value |
| --- | --- | --- | --- | --- | --- | --- | --- |
| N#Cc1ccc(Nc2ccc3[nH]c(=O)[nH]c3c2)c(Cl)c1 | cell-free assay |  |  | 10 µM |  | inhibition | 2.26% |
| CCCNc1nc2ccccc2n1Cc1ccc(Cl)cc1 | ligand displacement |  |  | 10 µM |  | inhibition | 83.3% |
| COCCOc1nc(-c2ccc(Cl)nc2)nc2c1CN(C(=O)c1ncn3ccccc13)CC2 | ligand displacement |  |  | 10 µM |  | inhibition | -0.24% |
| N=C(NCCCCCCCCCCCCN)NCCCc1c[nH]cn1 | GTPγS binding | agonist | radiometric |  | cell membranes | Emax | 66% |
| Cc1nc(N)sc1CCCNC(=N)NCCCCCCCCNC(=N)NCCCc1sc(N)nc1C | GTPγS binding | agonist | radiometric |  | cell membranes | Emax | 52% |
| CCN(Cc1ccccc1C(F)(F)F)C(=O)C1CCN(S(=O)(=O)c2ccc3[nH]ncc3c2)CC1 | ligand displacement |  | radioligand | 10 µM |  | inhibition | 5% |
| O=C(c1ccc(F)cc1)N(Cc1ccccc1)C1CCCCC1 | cell-free assay |  |  | 10 µM |  | inhibition | -3% |
| O=C(Nc1ccc(S(=O)(=O)N2CCC(Cl)CC2)cc1)c1ccc([N+](=O)[O-])o1 | ligand displacement |  | radioligand | 10 µM |  | inhibition | 10% |
| O=C(c1ccc(Cl)cc1)N(Cc1ccccc1)C1CCCCC1 | cell-free assay |  |  | 10 µM |  | inhibition | -27.3% |
| CCN(CC)c1ccc(C2Nc3ccc(C(=O)c4ccccc4)cc3NC3=C2C(=O)CC(C)(C)C3)cc1 (stereo not drawn) | ligand displacement |  | radioligand | 10 µM |  | inhibition | 38% |
| N#Cc1cc(Cn2c(N3CCCC3)nc3ccccc32)ccc1F | ligand displacement |  |  | 10 µM |  | inhibition | 64.1% |
| O=C1N=C(N2CCCCN2)S/C1=C\c1ccc(F)cc1O | ligand displacement |  | radioligand | 10 µM |  | inhibition | < 10% |
